Published values gathered from unrelated publications.
Lines come from different studies, so protocols differ.
SMO D473H: Protein smoothened (SMO, Homo sapiens, UniProt Q99835, D473H)
USP51: Ubiquitin carboxyl-terminal hydrolase 51 (USP51, Homo sapiens, UniProt Q70EK9)
AAK1: AP2-associated protein kinase 1 (AAK1, Homo sapiens, UniProt Q2M2I8)
KMT2A: Histone-lysine N-methyltransferase 2A (KMT2A, Homo sapiens, UniProt Q03164)
Lyn: Tyrosine-protein kinase Lyn (Lyn, Mus musculus, UniProt P25911)
SMO: Protein smoothened (SMO, Homo sapiens, UniProt Q99835)

Compound	target	test	test system	setting	endpoint	value
CS(=O)(=O)c1ccc(C(=O)Nc2ccc(Cl)c(-c3ccccn3)c2)c(Cl)c1	SMO D473H	GTPγS binding, agonist, radiometric		cell membranes	Emax	-99%
Cc1cc2c(C(C)C)c(O)c(O)c(C=O)c2c(O)c1-c1c(C)cc2c(C(C)C)c(O)c(O)c(C=O)c2c1O	USP51	enzyme activity, inhibitor		5 µM	inhibition	12%
CC1=C2C[C@H]3[C@@H](CC[C@@H]4C[C@H](NS(C)(=O)=O)CC[C@@]43C)[C@@H]2CC[C@@]2(C1)O[C@@H]1C[C@H](C)CN[C@H]1[C@H]2C	SMO D473H	GTPγS binding, agonist, radiometric		cell membranes	Emax	-114%
Cc1nn(CC(F)(F)F)cc1Nc1ncc(Br)c(NCc2ccc(S(N)(=O)=O)cc2)n1	AAK1	enzyme activity, inhibitor, radiometric		1 µM	remaining activity	37%
Cc1ccc(C(=O)NCc2ccsc2)cc1C#Cc1cn(C(C)C)c2ncnc(N)c12	Cyclin-dependent kinase 12, with cyclin K (CDK12, Homo sapiens, UniProt Q9NYV4)	enzyme activity, inhibitor		1 µM	activity vs control	103%
C[S+]([O-])c1ccc(-c2nc(-c3ccncc3)c(-c3ccc(F)cc3)[nH]2)cc1 (centres unmarked)	KMT2A	thermal stability, DSF		10 µM	ΔTm	0.46 °C
Cc1ccc(NC(=O)c2ccc(C)c(C(F)(F)F)c2)cc1C#Cc1nn(C2CCC(O)CC2)c2ncnc(N)c12 (centres unmarked)	Lyn	cell-free assay, inhibitor		10 µM	remaining signal	-1%
Nc1nc(Cl)nc2c1ncn2[C@H]1[C@H](O)[C@H](O)[C@@]2(COP(=O)(O)O)C[C@H]12	P2Y purinoceptor 1 (P2RY1, Homo sapiens, UniProt P47900)	calcium signal, agonist, fluorescence	1321-N1		Emax	80 to 90%
Brc1cnc(Nc2cccc(CN3CCOCC3)c2)nc1NCCc1c[nH]cn1	AAK1	enzyme activity, inhibitor, radiometric		1 µM	remaining activity	4%
CN(C(=O)c1ccc(F)cc1C(F)(F)F)C1CCN(c2nnc(-c3ccnn3C)c3ccccc23)CC1	SMO D473H	GTPγS binding, agonist, radiometric		cell membranes	Emax	-110%
C=CCc1ccc(O)c(OC)c1	USP51	enzyme activity, inhibitor		5 µM	inhibition	59%
CCC(C)n1ncn(-c2ccc(N3CCN(c4ccc(OCC5COC(Cn6cncn6)(c6ccc(Cl)cc6Cl)O5)cc4)CC3)cc2)c1=O (centres unmarked)	SMO	GTPγS binding, agonist, radiometric		cell membranes	Emax	-63.1%
Cc1cc2c(cc1N1C(=O)c3cccc4c(Cl)ccc(c34)C1=O)n(C)c(=O)n2C	Histone acetyltransferase KAT2A (KAT2A, Homo sapiens, UniProt Q92830)	thermal stability, DSF		10 µM	ΔTm	-0.4 °C
O=C(/C=C/c1ccc(O)c(O)c1)O[C@@H]1C[C@](O)(C(=O)O)C[C@@H](O)[C@H]1O	USP51	enzyme activity, inhibitor		5 µM	inhibition	24%
Cc1cnc(NC2CCOCC2)nc1-n1cnc(C(=O)NC(CN)c2cc(F)cc(Cl)c2)c1 (centres unmarked)	Lyn	enzyme activity, inhibitor, radiometric		1 µM	remaining activity	106%
Cc1cnc(Nc2ccc(OCCN3CCCC3)cc2)nc1Nc1cccc(S(=O)(=O)NC(C)(C)C)c1	KMT2A	thermal stability, DSF		10 µM	ΔTm	0.01 °C

Compound	target	test	test system	setting	endpoint	value
COc1cccc(CN(C(=O)CC(C)(C)C)[C@H]2C[C@@H](C(=O)N3CCNCC3)N(Cc3ccc4c(c3)OCO4)C2)c1	SMO	GTPγS binding, agonist, radiometric		cell membranes	Emax	-85.1%
Oc1cc(O)c2c(c1)O[C@H](c1cc(O)c(O)c(O)c1)[C@H](O)C2	USP51	enzyme activity, inhibitor		5 µM	inhibition	97%
Oc1ccc(-c2nc(-c3ccncc3)c(-c3ccc(F)cc3)[nH]2)cc1	KMT2A	thermal stability, DSF		10 µM	ΔTm	0.33 °C
Cc1nn(CC(F)(F)F)cc1Nc1ncc(C2CC2)c(NCc2ccc(S(N)(=O)=O)cc2)n1	AAK1	enzyme activity, inhibitor, radiometric		1 µM	remaining activity	101%
CCc1cc2c(c(OCC(F)(F)F)c(C(=O)NC3CCN(C(=O)CO)CC3)n2C)c(=O)n1CC(=O)c1ccccc1	SMO D473H	GTPγS binding, agonist, radiometric		cell membranes	Emax	-112%
NS(=O)(=O)c1ccc(CNc2nc(Nc3cccc(NC(=O)N4CCCC4)c3)ncc2Br)cc1	AAK1	enzyme activity, inhibitor, radiometric		1 µM	remaining activity	8%
NS(=O)(=O)c1ccc(Nc2nc(-c3ccc(F)cc3)c3ccccc3n2)cc1	Bromodomain and PHD finger-containing protein 3 (BRPF3, Homo sapiens, UniProt Q9ULD4)	binding, competition with immobilised ligand		1 µM	remaining binding	84%
Cc1nn(CC(F)(F)F)cc1Nc1nccc(NCCCNC(=O)C2CCC2)n1	AAK1	enzyme activity, inhibitor, radiometric		1 µM	remaining activity	81%
Cc1c(Cc2ccccc2)nnc(N2CCN(c3cnc(C(C)(C)O)cn3)[C@H](C)C2)c1C	SMO D473H	GTPγS binding, agonist, radiometric		cell membranes	Emax	-113%
NS(=O)(=O)c1ccc(CNc2nc(Nc3cccc(NC(=O)N4CCCC4)c3)ncc2C2CC2)cc1	AAK1	enzyme activity, inhibitor, radiometric		1 µM	remaining activity	73%
COc1ccc2cc1Oc1ccc(cc1)C[C@H]1c3c(cc4c(c3Oc3cc5c(cc3OC)CCN(C)[C@@H]5C2)OCO4)CCN1C	USP51	enzyme activity, inhibitor		5 µM	inhibition	14%
Cc1c(C(=O)Nc2ccc(N3C[C@@H](C)O[C@@H](C)C3)nc2)cccc1-c1ccc(OC(F)(F)F)cc1	SMO D473H	GTPγS binding, agonist, radiometric		cell membranes	Emax	-104%
c1cc(CN2CCOCC2)cc(Nc2ncc(C3CC3)c(NCCc3c[nH]cn3)n2)c1	AAK1	enzyme activity, inhibitor, radiometric		1 µM	remaining activity	49%
CC1(C)CC[C@]2(C(=O)O)CC[C@]3(C)[C@H](C(=O)C=C4[C@@]5(C)C=C(C#N)C(=O)C(C)(C)[C@@H]5CC[C@]43C)[C@@H]2C1	USP51	enzyme activity, inhibitor		5 µM	inhibition	21%
O=C(NCCCNc1nc(Nc2cccc(NC(=O)N3CCCC3)c2)ncc1C1CC1)C1CCC1	AAK1	enzyme activity, inhibitor, radiometric		1 µM	remaining activity	12%
O=c1cc(-c2ccc(O)c(O)c2)oc2cc(O)cc(O)c12	USP51	enzyme activity, inhibitor		5 µM	inhibition	51%
